In data set [1] the test system is STAT1. The class given is cell-based, rat. The conditions noted are these: co-treatment with IFN-γ, 30 min, immunofluorescence imaging.
In data set [2] the test system is INS-1E β-cells. The experiment in a line: caspase-3/7 assay in INS-1E β-cells. It is filed as cell-based, rat. In a few lines:
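Rat INS-1E β-cells co-treated with a cytokine mixture and the test compound over a dose range; caspase-3/7 activity read after 48 h. IC50 is fitted from triplicate dose-responses. Maximum activity is expressed as % rescue from cytokine-induced caspase-3/7 activation. For the cytokine-optimization runs, values are the mean ± standard error of three independent experiments with six replicates each.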

A short description of data set [3]: thermodynamic solubility assay. It is filed as physicochemical. The conditions noted are these: PBS pH 7.4, relative to compound 1.

With `C[C@@H]1CN([C@@H](C)CO)C(=O)c2cccc(NC(=O)Nc3cccc4ccccc34)c2O[C@H]1CN(C)S(=O)(=O)c1ccc2c(c1)OCCO2` [Compound 1], the “effect on IFN-γ-induced nuclear localization of STAT1” value (shortened to “effect … of STAT1”) in data set [1] is listed as “nearly abolished this nuclear localization of STAT1”. The “protective effect in the caspase assay” value in data set [2] (condition A: standard concentrations of cytokines) is “small protective effect”. Moreover, in data set [2] (condition B: IL-1β and TNF-α lowered 20- and 10-fold, IFN-γ increased 4-fold), the “rescue efficacy in the caspase assay” value is “higher rescue efficacy”. The “reduction of caspase activity” value in data set [2] (condition C (IFN-γ 500 ng/mL), INS-1E β-cells, 48 h) was determined as 74%.

As to `C[C@@H]1CN([C@@H](C)CO)C(=O)c2cccc(NC(=O)NCc3cccc4ccccc34)c2O[C@H]1CN(C)S(=O)(=O)c1ccc2c(c1)OCCO2` [Compound 7a], the “effect … of STAT1” value in data set [1] is on record as “did not inhibit nuclear translocation of STAT1”. For the same compound, in data set [2] (INS-1E β-cells), the “activity in the caspase assay (in words)” value is “inactive”.

As for `C[C@@H]1CN([C@@H](C)CO)C(=O)c2cccc(NC(=O)N(C)c3cccc4ccccc34)c2O[C@H]1CN(C)S(=O)(=O)c1ccc2c(c1)OCCO2` [Compound 7b], the “fold increase in solubility compared to 1” value in data set [3] was found to be 110 fold.

For the compound `C[C@@H]1CN([C@@H](C)CO)C(=O)c2cccc(NC(=O)Nc3cccc4ncccc34)c2O[C@H]1CN(C)S(=O)(=O)c1ccc2c(c1)OCCO2` [Compound 7f], the “fold increase in solubility compared to 1” value in data set [3] stood at 1400 fold.

As for `C[C@@H]1CN([C@@H](C)CO)C(=O)c2cccc(NC(=O)Nc3cccc4cccnc34)c2O[C@H]1CN(C)S(=O)(=O)c1ccc2c(c1)OCCO2` [Compound 7i, N-(((2R,3R)-5-((S)-1-hydroxypropan-2-yl)-3-methyl-6-oxo-10-(3-(quinolin-8-yl)ureido)-3,4,5,6-tetrahydro-2H-benzo[b][1,5]oxazocin-2-yl)methyl)-N-methyl-2,3-dihydrobenzo[b][1,4]dioxine-6-sulfonamide], in data set [1], the “effect … of STAT1” value is “nearly abolished this nuclear localization of STAT1”.

The record behind these values is PMC3690275 (Journal of medicinal chemistry, 2013).
